Data published in ChEMBL document CHEMBL1123397, “Antiarrhythmic activity of 17 beta-aminoestratrienes. Comparison of 3-ols and 3-acetates with the corresponding 3-(3-amino-2-hydroxypropyl) ethers” (1986).
Converted amounts (≈) assume the structure as drawn. The source made the active and inactive calls. The rule behind the calls is not given here.

Legend:
[1] = test system: Rattus norvegicus; experiment: Effect on heart rate before isoprenaline induced tachycardia in the anesthetized rat at 1 mg/kg dose; type: functional
Outline: (§1)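 Same ligation protocol in anaesthetised male Wistar rats. Heart rate was taken from the lead II ECG at three points: just before i.v. drug or vehicle, 14 min after it (just before isoprenaline 10 μg/kg), and 1 min after isoprenaline. Pre vs post rates and isoprenaline responses vs controls were compared by Student's t test. Mean ± SEM of 7-12 observations.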

[2] = test system: Rattus norvegicus; experiment: Compound that antagonized arrhythmias evoked by coronary artery ligation in the rat was measured at 0.05 mg/kg dose; type: functional
Outline: (§2)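 Male Wistar rats, anaesthetised and artificially ventilated, with left thoracotomy; silk suture under main left coronary artery. After stabilization, test drug or vehicle i.v.; 14 min later isoprenaline 10 μg/kg; 1 min after that the ligature was tightened and VF incidence recorded over 30 min. Carotid pressure and lead II ECG monitored continuously. 7-12 animals per group.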

[3] = species: Mus musculus; experiment: ED 50 value against aconitine-induced arrhythmias in mice; type: functional
Outline: (§3)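 Anaesthetised mice were given test compound intraperitoneally, then aconitine intravenously to induce arrhythmia. At least three doses were tested in separate groups (n = 6-10). ED50 is the dose raising the arrhythmogenic aconitine dose 50% above the control requirement.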

[4] = test system: Rattus norvegicus; experiment: Effect on heart rate after isoprenaline induced tachycardia in the anesthetized rat at 1 mg/kg dose; type: functional; outline: as §1
[5] = test system: Rattus norvegicus; experiment: Effect on heart rate on 1 min post isoprenaline induced tachycardia in the anesthetized rat at 1 mg/kg dose.; type: functional
Outline: (§4)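 Test drug or vehicle was given i.v., and isoprenaline (10 µg/kg) 14 min later. Heart rate was read from the lead II ECG just before drug, at 14 min (pre-isoprenaline) and 1 min after isoprenaline. Compared by Student's t test; 7–12 animals per group; mean ± SEM.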

[6] = test system: Rattus norvegicus; experiment: Mean change in heart rate recorded 14 min after the administration of compound.; type: functional; outline: as §4
[7] = species: Rattus norvegicus; experiment: Maximum increase in heart rate evoked by isoprenaline.; type: functional; outline: as §4
[8] = species: Cavia porcellus; experiment: Concentration required to reduce maximum following frequencu (MFF) of isolated guinea pig atria by 25%; type: functional
Outline: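 Guinea pig left atria in an organ bath of Krebs solution at 35 °C, gassed with carbogen, electrically driven, isometric contractions recorded. Drugs added cumulatively; maximum following frequency determined 6 min after each concentration. Concentration reducing MFF by 25% (EC25) calculated from six preparations.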

[9] = species: Mus musculus; experiment: ED 50 value against aconitine-induced arrhythmias in mice; IA is Inactive; type: functional, organism-based; outline: as §3
[10] = test system: Rattus norvegicus; experiment: Antagonism of Ventricular Fibrilloflutter (VF) evoked by coronary artery ligation in the rat measured at 2 mg/kg dose; type: functional, Heart; outline: as §2
[11] = test system: Rattus norvegicus; experiment: Effect on heart rate after isoprenaline induced tachycardia in the anesthetized rat at 2 mg/kg dose; type: functional; outline: as §1
[12] = test system: Rattus norvegicus; experiment: Compound was tested for antagonism of Ventricular Fibrilloflutter (VF) evoked by coronary artery ligation in the rat measured at 1 mg/kg dose; type: functional, Heart; outline: as §2
[13] = test system: Rattus norvegicus; experiment: Effect on heart rate before isoprenaline induced tachycardia in the anesthetized rat at 2 mg/kg dose; type: functional; outline: as §4
[14] = test system: Rattus norvegicus; experiment: Effective dose that antagonized arrhythmias evoked by coronary artery ligation in the rat was measured at 1.0 mg/kg dose; type: functional
[15] = test system: Rattus norvegicus; experiment: Effect on heart rate on 1 min post isoprenaline induced tachycardia in the anesthetized rat at 2.0 mg/kg dose.; type: functional; outline: as §4
[16] = test system: Rattus norvegicus; experiment: Compound was tested for antagonism of Ventricular Fibrilloflutter (VF) evoked by coronary artery ligation in the rat measured at 0.5 mg/kg dose; type: functional, Heart; outline: as §2
[17] = species: Cavia porcellus; experiment: Compound was tested for antiarrhythmic activity (maximum rate of phase 0 depolarization- MRD) in guinea pig atria at 8(ug/mL) concentration; type: functional, Heart
Outline: (§5)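 Guinea pig left atria pinned in a recording chamber, superfused with carbogen-gassed Krebs solution at 35 ± 0.5 °C and electrically stimulated. Transmembrane action potentials were recorded with conventional microelectrodes, giving RMP, AP height, APD50, APD90 and maximum rate of depolarization. Values are mean ± SEM from n cells across five preparations.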

[18] = species: Cavia porcellus; experiment: Compound was tested for antiarrhythmic activity expressed as action potential height (AP) in guinea pig atria at 8(ug/mL) concentration; type: functional, Heart; outline: as §5
[19] = test system: Rattus norvegicus; experiment: Effect on heart rate on 1 min post isoprenaline induced tachycardia in the anesthetized rat at 0.5 mg/kg dose.; type: functional; outline: as §4
[20] = species: Cavia porcellus; experiment: Compound was tested for antiarrhythmic activity (time taken to reach 90% repolarization) in guinea pig atria at 8(ug/mL) concentration; type: functional, Heart; outline: as §5
[21] = test system: Rattus norvegicus; experiment: Effective dose of compound that antagonized arrhythmias evoked by coronary artery ligation in the rat was measured at 0.5 mg/kg dose; type: functional
[22] = species: Cavia porcellus; experiment: Compound was tested for antiarrhythmic activity (time taken to reach 50% repolarization) in guinea pig atria at 2(ug/mL) concentration; type: functional, Heart; outline: as §5
[23] = test system: Rattus norvegicus; experiment: Effect on heart rate after isoprenaline induced tachycardia in the anesthetized rat at 0.5 mg/kg dose; type: functional; outline: as §1
[24] = species: Cavia porcellus; experiment: Compound was tested for antiarrhythmic activity expressed as resting membrane potential (RMP) in guinea pig atria at 2 ug/mL concentration; type: functional; conditions: Heart; outline: as §5
[25] = species: Cavia porcellus; experiment: Compound was tested for antiarrhythmic activity (time taken to reach 90% repolarization) in guinea pig atria at 2(ug/mL) concentration; type: functional, Heart; outline: as §5
[26] = species: Cavia porcellus; experiment: Compound was tested for antiarrhythmic activity expressed as resting membrane potential (RMP) in guinea pig atria at 8 ug/mL concentration; type: functional; conditions: Heart; outline: as §5
[27] = species: Cavia porcellus; experiment: Compound was tested for antiarrhythmic activity (maximum rate of phase 0 depolarization- MRD) in guinea pig atria at 4(ug/mL) concentration; type: functional, Heart; outline: as §5
[28] = species: Cavia porcellus; experiment: Compound was tested for antiarrhythmic activity (maximum rate of phase 0 depolarization- MRD) in guinea pig atria at 2(ug/mL) concentration; type: functional, Heart; outline: as §5
[29] = species: Cavia porcellus; experiment: Compound was tested for antiarrhythmic activity (time taken to reach 50% repolarization) in guinea pig atria at 4(ug/mL) concentration; type: functional, Heart; outline: as §5
[30] = test system: Rattus norvegicus; experiment: Compound was tested for antagonism of Ventricular Fibrilloflutter (VF) evoked by coronary artery ligation in the rat measured at 0.2 mg/kg dose; type: functional, Heart; outline: as §2
[31] = species: Cavia porcellus; experiment: Compound was tested for antiarrhythmic activity (time taken to reach 50% repolarization) in guinea pig atria at 8(ug/mL) concentration; type: functional, Heart; outline: as §5
[32] = species: Cavia porcellus; experiment: Compound was tested for antiarrhythmic activity expressed as action potential height (AP) in guinea pig atria at 4(ug/mL) concentration; type: functional, Heart; outline: as §5
[33] = species: Cavia porcellus; experiment: Compound was tested for antiarrhythmic activity (time taken to reach 90% repolarization) in guinea pig atria at 4(ug/mL) concentration; type: functional, Heart; outline: as §5
[34] = species: Cavia porcellus; experiment: Compound was tested for antiarrhythmic activity expressed as action potential height (AP) in guinea pig atria at 2(ug/mL) concentration; type: functional, Heart; outline: as §5
[35] = test system: Rattus norvegicus; experiment: Effect on heart rate before isoprenaline induced tachycardia in the anesthetized rat at 0.5 mg/kg dose; type: functional; outline: as §1
[36] = species: Cavia porcellus; experiment: Compound was tested for antiarrhythmic activity expressed as resting membrane potential (RMP) in guinea pig atria at 4 ug/mL concentration; type: functional; conditions: Heart; outline: as §5
[37] = test system: Rattus norvegicus; experiment: Effect of teh compound on heart rate on 1 min post isoprenaline induced tachycardia in the anesthetized rat at 2.0 mg/kg dose.; type: functional; outline: as §1

In the case of `CCCNCC(O)COc1ccccc1C(=O)CCc1ccccc1` (stereo not drawn) [PROPAFENONE], the Heart rate [1] is reported as 443 beats min-1, the ED50 [2] is reported as 0.7 mg/kg and the ED50 [3] is reported as 24.3 mg/kg. For the same compound, the Heart rate [4] was 391 beats min-1, the Heart rate [5] was 445 beats min-1 and the Change [6] was -11.7%. The Increase [7] was 13.8% and the EC25 [8] was 1.85 µg/mL (≈ 5.42 µM).
In the case of `CNC1[C@H](O)C[C@H]2[C@@H]3CCc4cc(OCC(O)CNC(C)C)ccc4[C@H]3CC[C@]12C` (stereo partly drawn), the ED50 [9] is reported as “inactive” and the EC25 [8] is reported as 21 µg/mL (≈ 50.4 µM).
`CN(C)C1CC[C@H]2[C@@H]3CCc4cc(O)ccc4[C@H]3CC[C@]12C` (stereo partly drawn) showed an ED50 [3] of 4.4 mg/kg and an EC25 [8] of 1.65 µg/mL (≈ 5.51 µM).
With `CN(C)C1[C@H](O)C[C@H]2[C@@H]3CCc4cc(OCC(O)CNC(C)(C)C)ccc4[C@H]3CC[C@]12C` (stereo partly drawn) the ED50 [9] was “inactive”, the VF [10] was 0% and the Heart rate [11] was 325 beats min-1. It also gave a VF [12] of 38%, a Heart rate [13] of 393 beats min-1 and an ED50 [14] of 0.5 mg/kg. It also gave a Heart rate [15] of 340 beats min-1, a Change [6] of -17.3% and an Increase [7] of 4.6%. For the same compound, the VF [16] was 44% and the EC25 [8] was 17.1 µg/mL (≈ 38.5 µM).
In the case of `CNC1CC[C@H]2[C@@H]3CCc4cc(O)ccc4[C@H]3CC[C@]12C` (stereo partly drawn), the ED50 [3] is reported as 8.2 mg/kg and the EC25 [8] is reported as 2.09 µg/mL (≈ 7.32 µM).
Compound `CN(C)C1[C@H](O)C[C@H]2[C@@H]3CCc4cc(O)ccc4[C@H]3CC[C@]12C` (stereo partly drawn) has an MRD [17] of 30.5 V s-1, an AP [18] of 69.9 mV and a Heart rate [19] of 490 beats min-1. It also gave an APD90 [20] of 98.9 ms, an ED50 [21] of 0.15 mg/kg and an APD50 [22] of 29.6 ms. The Heart rate [23] was 434 beats min-1, the RMP [24] was 70.1 mV and the APD90 [25] was 70.9 ms. It also gave an RMP [26] of 69.3 mV, an MRD [27] of 60.1 V s-1 and an MRD [28] of 86 V s-1. The VF [10] was 0%, the ED50 [3] was 11.5 mg/kg and the APD50 [29] was 29 ms. The VF [30] was 33%, the APD50 [31] was 43.5 ms and the AP [32] was 73.5 mV. For the same compound, the Change [6] was -1.8%, the Increase [7] was 12.9% and the VF [16] was 13%. For the same compound, the APD90 [33] was 74.2 ms, the EC25 [8] was 1.86 µg/mL (≈ 5.9 µM) and the AP [34] was 78.9 mV. For the same compound, the Heart rate [35] was 442 beats min-1 and the RMP [36] was 71.8 mV.
With `CNC1CC[C@H]2[C@@H]3CCc4cc(OCC(O)CNC(C)C)ccc4[C@H]3CC[C@]12C` (stereo partly drawn) the ED50 [9] was “inactive”, the Heart rate [37] was 318 beats min-1 and the Heart rate [11] was 315 beats min-1. The Heart rate [13] was 407 beats min-1, the Change [6] was -22.6% and the Increase [7] was 1%. The EC25 [8] was 11.9 µg/mL (≈ 29.7 µM).
